Measurements as given in ChEMBL document CHEMBL1127053, “3,4-Dimethyl-4-(3-hydroxyphenyl)piperidines: opioid antagonists with potent anorectant activity” (J Med Chem, 1993).

Legend:
[1] = biological target: T1, Adrenergic receptor alpha-1 (Rattus norvegicus, UniProt P15823+P23944+P43140); experiment: Tested for affinity against alpha-adrenergic using [3H]WB-4101 in rat brain; format: tissue-based
T1 sequence (P15823 whole entry): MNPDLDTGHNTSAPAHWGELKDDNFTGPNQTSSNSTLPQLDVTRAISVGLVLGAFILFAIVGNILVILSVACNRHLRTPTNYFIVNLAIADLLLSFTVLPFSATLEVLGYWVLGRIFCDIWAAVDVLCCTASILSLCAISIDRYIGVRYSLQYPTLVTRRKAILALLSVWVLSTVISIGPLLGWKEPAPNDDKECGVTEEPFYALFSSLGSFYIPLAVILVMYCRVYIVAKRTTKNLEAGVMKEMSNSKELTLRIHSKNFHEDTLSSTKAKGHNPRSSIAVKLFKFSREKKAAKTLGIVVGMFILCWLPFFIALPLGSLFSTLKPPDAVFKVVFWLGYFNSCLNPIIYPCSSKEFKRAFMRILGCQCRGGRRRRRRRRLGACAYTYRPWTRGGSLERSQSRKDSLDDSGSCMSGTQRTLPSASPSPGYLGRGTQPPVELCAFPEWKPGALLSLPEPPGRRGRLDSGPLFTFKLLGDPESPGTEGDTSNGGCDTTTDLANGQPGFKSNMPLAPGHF
T1 sequence (P23944 whole entry): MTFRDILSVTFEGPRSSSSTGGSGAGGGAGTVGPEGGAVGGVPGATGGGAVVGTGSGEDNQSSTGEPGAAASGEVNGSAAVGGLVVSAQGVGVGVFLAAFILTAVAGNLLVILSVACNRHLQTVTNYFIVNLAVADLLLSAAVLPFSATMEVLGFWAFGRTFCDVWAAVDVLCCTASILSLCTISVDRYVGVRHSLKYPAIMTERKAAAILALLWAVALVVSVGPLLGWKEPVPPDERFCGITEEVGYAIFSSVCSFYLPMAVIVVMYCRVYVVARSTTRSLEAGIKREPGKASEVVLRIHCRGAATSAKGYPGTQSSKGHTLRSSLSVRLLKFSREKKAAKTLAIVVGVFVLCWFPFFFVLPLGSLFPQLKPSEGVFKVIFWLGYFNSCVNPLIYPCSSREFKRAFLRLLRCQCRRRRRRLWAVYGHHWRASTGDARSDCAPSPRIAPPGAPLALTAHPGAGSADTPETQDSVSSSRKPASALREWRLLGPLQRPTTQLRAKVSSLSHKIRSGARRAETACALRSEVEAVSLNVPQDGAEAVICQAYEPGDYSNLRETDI
T1 sequence (P43140 whole entry): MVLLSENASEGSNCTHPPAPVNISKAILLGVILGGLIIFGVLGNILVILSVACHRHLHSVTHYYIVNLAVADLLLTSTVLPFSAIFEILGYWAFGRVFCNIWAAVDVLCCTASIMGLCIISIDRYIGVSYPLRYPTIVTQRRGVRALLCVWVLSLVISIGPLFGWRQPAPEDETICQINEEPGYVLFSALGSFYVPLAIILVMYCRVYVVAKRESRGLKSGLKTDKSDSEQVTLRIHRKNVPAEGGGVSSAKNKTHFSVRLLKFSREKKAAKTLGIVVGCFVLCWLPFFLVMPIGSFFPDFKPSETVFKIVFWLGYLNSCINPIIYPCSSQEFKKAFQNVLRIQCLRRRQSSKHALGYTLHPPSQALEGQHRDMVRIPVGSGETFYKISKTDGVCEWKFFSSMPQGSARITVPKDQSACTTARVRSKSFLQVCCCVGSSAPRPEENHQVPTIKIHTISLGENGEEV
How it was run: (§1)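 Radioligand binding in cortical membranes from male Sprague-Dawley rats (110-150 g). Ligands: [3H]serotonin for 5-HT1, [3H]QNB for muscarinic, [3H]WB4101 for α1, [3H]clonidine for α2, [3H]dihydroalprenolol for β-adrenergic.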

[2] = biological target: Mu-type opioid receptor (Mus musculus) (UniProt P42866); experiment: Antagonistic activity towards morphine induced mu-opioid receptor by mouse writhing assay at 1.25 mg/kg subcutaneously; format: functional, organism-based; design: dose 1.25 mg/kg
Sequence of Mu-type opioid receptor (Mus musculus) (P42866 whole entry): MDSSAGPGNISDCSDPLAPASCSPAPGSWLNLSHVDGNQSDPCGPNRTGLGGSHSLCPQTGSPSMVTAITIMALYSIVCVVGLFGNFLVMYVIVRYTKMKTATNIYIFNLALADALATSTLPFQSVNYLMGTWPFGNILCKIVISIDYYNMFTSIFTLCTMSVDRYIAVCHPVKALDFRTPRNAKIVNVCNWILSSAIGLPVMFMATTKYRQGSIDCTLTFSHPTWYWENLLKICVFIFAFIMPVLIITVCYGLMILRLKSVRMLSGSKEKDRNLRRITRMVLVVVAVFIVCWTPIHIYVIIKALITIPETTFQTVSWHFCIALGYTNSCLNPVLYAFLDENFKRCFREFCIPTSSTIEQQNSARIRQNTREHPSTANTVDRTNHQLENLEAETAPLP
How it was run: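 Mouse acetic acid writhing: 0.6% acetic acid ip, writhes counted for 10 min starting 5 min after injection. Agonist (morphine 1.25 mg/kg or U50,488 2.5 mg/kg) and antagonist given sc 20 min before acid. 5 mice/point, ≥5 doses varied 2-fold, each mouse used once. AD50 = antagonist dose reducing agonist-induced writhing inhibition to 50%.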

D(1A) dopamine receptor = D(1A) dopamine receptor (Rattus norvegicus, UniProt P18901); experiment: Tested for affinity against dopamine D1 receptor using [3H]SCH-23,390 in rat brain; format: tissue-based
Sequence of D(1A) dopamine receptor (P18901 whole entry): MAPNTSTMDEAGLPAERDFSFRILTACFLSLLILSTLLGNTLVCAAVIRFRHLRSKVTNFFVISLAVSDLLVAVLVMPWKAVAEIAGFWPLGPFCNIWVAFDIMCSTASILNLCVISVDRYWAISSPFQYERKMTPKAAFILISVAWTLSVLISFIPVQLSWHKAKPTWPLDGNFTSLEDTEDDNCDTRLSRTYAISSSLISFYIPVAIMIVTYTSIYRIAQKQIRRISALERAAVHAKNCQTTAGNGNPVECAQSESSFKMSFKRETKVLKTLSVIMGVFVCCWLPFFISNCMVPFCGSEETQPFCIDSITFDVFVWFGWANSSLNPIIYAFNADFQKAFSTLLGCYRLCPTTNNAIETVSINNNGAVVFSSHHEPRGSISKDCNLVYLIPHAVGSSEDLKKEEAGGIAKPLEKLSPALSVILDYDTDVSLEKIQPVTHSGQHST

Rattus norvegicus = experiment: Tested for concentration required to reduce the food consumption by 20 % subcutaneously; format: functional; conditions: Rattus norvegicus, sc; read-out: ED50
How it was run: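 Obese Zucker rats, 3-4 months old, trained to eat only 8 am-4 pm. Groups of 4 (2 male, 2 female), with one saline control group daily. Compound in saline with 10% DMSO, given sc on 3 consecutive days, typical doses 5.0-0.08 mg/kg (0.02-20 in some cases). Intake measured over the first 4 h. ED20 from regression of the linear portion of the dose-response curve.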

[3] = biological target: Delta-type opioid receptor (Mus musculus) (UniProt P32300); conditions: Vas deferens; 2 nM
Sequence of Delta-type opioid receptor (Mus musculus) (P32300 whole entry): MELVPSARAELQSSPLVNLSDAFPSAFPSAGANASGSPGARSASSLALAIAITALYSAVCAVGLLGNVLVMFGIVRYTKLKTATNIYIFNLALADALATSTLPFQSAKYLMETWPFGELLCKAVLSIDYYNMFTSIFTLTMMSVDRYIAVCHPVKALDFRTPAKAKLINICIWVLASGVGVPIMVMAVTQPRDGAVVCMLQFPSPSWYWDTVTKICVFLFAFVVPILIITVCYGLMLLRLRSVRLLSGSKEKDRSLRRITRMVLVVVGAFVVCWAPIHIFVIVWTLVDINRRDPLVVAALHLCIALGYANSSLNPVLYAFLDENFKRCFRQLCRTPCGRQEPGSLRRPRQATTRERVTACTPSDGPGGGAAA

[4] = biological target: Delta-type opioid receptor (Rattus norvegicus, UniProt P33533); experiment: Binding affinity towards delta-opioid receptor by displacement of [3H]DADL in rat brain homogenates; format: tissue-based
Sequence of Delta-type opioid receptor (P33533 whole entry): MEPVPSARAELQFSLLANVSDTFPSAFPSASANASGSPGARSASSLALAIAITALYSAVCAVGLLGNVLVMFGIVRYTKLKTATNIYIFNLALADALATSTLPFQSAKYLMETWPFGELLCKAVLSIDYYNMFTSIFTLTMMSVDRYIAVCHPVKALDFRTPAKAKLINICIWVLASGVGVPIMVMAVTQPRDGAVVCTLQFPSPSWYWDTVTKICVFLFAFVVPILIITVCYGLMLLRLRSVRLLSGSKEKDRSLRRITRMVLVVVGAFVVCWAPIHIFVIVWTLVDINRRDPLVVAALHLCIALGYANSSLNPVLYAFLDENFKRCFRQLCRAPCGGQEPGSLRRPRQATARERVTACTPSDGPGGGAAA
How it was run: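 Radioligand displacement. Kappa: [3H]EKC, guinea pig cortex, with fentanyl and DADL added to block mu/delta binding. Delta: [3H]DADL, rat brain homogenate.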

[5] = biological target: Serotonin receptor 2a and 2c (5HT2A and 5HT2C) (Rattus norvegicus, UniProt P08909+P14842); experiment: Tested for affinity against serotonin 5-HT2 receptor using […] (frontal cortex) in rat brain; format: tissue-based
D(2) dopamine receptor = D(2) dopamine receptor (Rattus norvegicus, UniProt P61169); experiment: Tested for affinity against dopamine D2 receptor using […] in rat brain; format: tissue-based
Sequence of D(2) dopamine receptor (P61169 whole entry): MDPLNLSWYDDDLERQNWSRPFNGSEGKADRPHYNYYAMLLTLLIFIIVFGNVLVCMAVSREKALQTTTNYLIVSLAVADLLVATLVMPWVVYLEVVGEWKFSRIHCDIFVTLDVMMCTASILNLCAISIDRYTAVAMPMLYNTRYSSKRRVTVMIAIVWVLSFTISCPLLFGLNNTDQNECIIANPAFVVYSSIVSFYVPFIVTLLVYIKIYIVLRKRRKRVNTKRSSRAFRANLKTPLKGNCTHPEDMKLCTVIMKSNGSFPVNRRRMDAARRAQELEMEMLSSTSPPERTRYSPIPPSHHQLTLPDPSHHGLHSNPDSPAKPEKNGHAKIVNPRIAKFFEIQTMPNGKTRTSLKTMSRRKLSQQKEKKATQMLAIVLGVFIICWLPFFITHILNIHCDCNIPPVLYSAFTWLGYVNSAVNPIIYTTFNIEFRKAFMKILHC

[6] = biological target: Kappa-type opioid receptor (Cavia porcellus) (UniProt P41144); conditions: Ileum, 2 nM
Sequence of Kappa-type opioid receptor (Cavia porcellus) (P41144 whole entry): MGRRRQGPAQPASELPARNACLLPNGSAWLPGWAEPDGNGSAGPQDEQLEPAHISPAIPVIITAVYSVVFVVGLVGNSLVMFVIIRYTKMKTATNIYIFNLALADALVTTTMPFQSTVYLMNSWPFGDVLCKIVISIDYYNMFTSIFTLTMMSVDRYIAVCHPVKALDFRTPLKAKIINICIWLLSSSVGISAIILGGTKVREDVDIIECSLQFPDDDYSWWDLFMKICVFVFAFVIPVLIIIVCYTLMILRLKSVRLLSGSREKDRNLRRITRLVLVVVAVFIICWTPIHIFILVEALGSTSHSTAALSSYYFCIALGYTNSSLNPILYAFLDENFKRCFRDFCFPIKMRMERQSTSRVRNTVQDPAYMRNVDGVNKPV

[7] = Tested for affinity against phencyclidine using [3H]phencyclidine in rat brain; format: tissue-based
[8] = biological target: Mu-type opioid receptor (Cavia porcellus) (UniProt P97266); conditions: Ileum, 2 nM
Sequence of Mu-type opioid receptor (Cavia porcellus) (P97266 whole entry): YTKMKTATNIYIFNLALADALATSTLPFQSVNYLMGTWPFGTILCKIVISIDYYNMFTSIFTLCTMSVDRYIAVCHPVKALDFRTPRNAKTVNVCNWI

[9] = biological target: Muscarinic acetylcholine receptor; experiment: Tested for affinity against muscarinic acetylcholine using [3H]quinuclidinyl benzylate in rat brain; format: tissue-based; how it was run: as §1
[10] = Tested for affinity against serotonin 5-HT1 receptor using [3H]5-HT in rat brain; format: tissue-based; how it was run: as §1
[11] = biological target: Kappa-type opioid receptor (Mus musculus) (UniProt P33534); experiment: Antagonist activity towards U50 488 induced kappa opioid receptor by mouse writhing assay at 2.5 mg/kg subcutaneously; format: functional, organism-based; design: dose 2.5 mg/kg
Sequence of Kappa-type opioid receptor (Mus musculus) (P33534 whole entry): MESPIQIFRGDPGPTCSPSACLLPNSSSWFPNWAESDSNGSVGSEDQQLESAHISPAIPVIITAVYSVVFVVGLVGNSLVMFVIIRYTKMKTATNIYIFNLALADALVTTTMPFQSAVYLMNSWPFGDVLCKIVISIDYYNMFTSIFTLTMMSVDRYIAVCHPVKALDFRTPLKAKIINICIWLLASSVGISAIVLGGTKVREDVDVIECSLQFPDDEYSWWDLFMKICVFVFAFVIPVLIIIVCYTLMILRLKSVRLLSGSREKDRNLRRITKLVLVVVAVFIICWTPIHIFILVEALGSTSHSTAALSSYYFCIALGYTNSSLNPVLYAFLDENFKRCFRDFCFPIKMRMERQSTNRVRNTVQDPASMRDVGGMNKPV
How it was run: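 Mouse acetic acid writhing: 0.6% acetic acid ip, writhes counted for 10 min starting 5 min after injection. 5 mice/point, ≥5 doses varied 2-fold, each mouse used once. AD50 = antagonist dose reducing agonist-induced writhing inhibition to 50%.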

Structure (SMILES): C[C@H]1CN(CC[C@H](O)C2CCCCC2)CC[C@@]1(C)c1cccc(O)c1
- IC50 [1]: > 5000 nM
- AD50 [2]: 0.015 mg/kg
- IC50 (D(1A) dopamine receptor): > 1000 nM
- ED50 (Rattus norvegicus): 0.04 mg/kg
- Ke [3]: 1.64 nM
- Ki [4]: 5.2 nM
- IC50 [5]: > 1000 nM
- IC50 (D(2) dopamine receptor): > 1000 nM
- Ke [6]: 0.31 nM
- IC50 [7]: > 1000 nM
- Ke [8]: 0.24 nM
- IC50 [9]: > 10000 nM
- IC50 [10]: > 1000 nM
- AD50 [11]: 0.05 mg/kg
